Data on 15 molecules can be found in ChEMBL document CHEMBL1134521, “Characterization of melanocortin NDP-MSH agonist peptide fragments at the mouse central and peripheral melanocortin receptors” (J Med Chem, 2001).

Where a SMILES comes first, the peptide text is derived from it. [ ]: non-standard residue; d: D form. Where only a bound is given, the exact number is not on record here.

Experiment [1] concerns the target T1, Melanocyte-stimulating hormone receptor (Mus musculus, UniProt Q01727). Put plainly: Functional activity at the mouse melanocortin 1 receptor. The procedure, abridged:
(§1)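 HEK-293 cells stably expressing the mouse receptor (calcium phosphate transfection, G418 1 mg/mL), transfected with CRE/β-galactosidase reporter. Lysates read at OD405 with ONPG at 37 °C, normalized to protein and forskolin (10^-4 M) response. EC50 from curve fit, at least three independent experiments.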

The target in experiment [2] is T2, Melanocortin receptor 3 (Mus musculus, UniProt P33033). Put plainly: Functional activity at the mouse melanocortin 3 receptor at 100 uM; Slight agonist.
The target of a further experiment is Melanocortin receptor 4 (Mus musculus, UniProt P56450). Put plainly: Functional activity at the mouse melanocortin 4 receptor. The procedure, abridged: as §1
Experiment [3] concerns the target T3, Melanocortin receptor 5 (Mus musculus, UniProt P41149). Put plainly: Functional activity at the mouse melanocortin 5 receptor. The procedure, abridged: as §1
In experiment [4] the target is T1, Melanocyte-stimulating hormone receptor. Briefly: Functional activity at the mouse melanocortin 1 receptor at 100 uM; Slight agonist.
Experiment [5] addresses T2, Melanocortin receptor 3. Briefly: Functional activity at the mouse melanocortin 3 receptor. The essentials:
as §1

In experiment [6] the target is T3, Melanocortin receptor 5. Put plainly: Functional activity at the mouse melanocortin 5 receptor at 100 uM; Slight agonist.

T2 sequence (P33033 whole entry): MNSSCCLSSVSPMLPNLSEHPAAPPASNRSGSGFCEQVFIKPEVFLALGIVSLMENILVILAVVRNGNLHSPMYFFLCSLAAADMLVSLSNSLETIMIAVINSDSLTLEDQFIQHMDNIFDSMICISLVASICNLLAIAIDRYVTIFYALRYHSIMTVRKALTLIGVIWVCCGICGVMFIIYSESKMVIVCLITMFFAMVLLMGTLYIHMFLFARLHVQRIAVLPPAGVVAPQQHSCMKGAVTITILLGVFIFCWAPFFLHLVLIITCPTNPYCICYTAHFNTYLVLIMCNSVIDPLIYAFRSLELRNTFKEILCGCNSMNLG
T3 sequence (P41149 whole entry): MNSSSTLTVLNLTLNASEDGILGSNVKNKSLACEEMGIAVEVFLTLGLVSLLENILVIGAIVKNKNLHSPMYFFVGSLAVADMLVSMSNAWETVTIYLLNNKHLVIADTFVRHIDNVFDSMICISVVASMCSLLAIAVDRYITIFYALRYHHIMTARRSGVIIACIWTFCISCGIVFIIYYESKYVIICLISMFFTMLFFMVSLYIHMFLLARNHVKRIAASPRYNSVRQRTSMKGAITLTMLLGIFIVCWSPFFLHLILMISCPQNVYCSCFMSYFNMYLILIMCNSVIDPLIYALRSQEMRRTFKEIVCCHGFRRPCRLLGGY
T1 sequence (Q01727 whole entry): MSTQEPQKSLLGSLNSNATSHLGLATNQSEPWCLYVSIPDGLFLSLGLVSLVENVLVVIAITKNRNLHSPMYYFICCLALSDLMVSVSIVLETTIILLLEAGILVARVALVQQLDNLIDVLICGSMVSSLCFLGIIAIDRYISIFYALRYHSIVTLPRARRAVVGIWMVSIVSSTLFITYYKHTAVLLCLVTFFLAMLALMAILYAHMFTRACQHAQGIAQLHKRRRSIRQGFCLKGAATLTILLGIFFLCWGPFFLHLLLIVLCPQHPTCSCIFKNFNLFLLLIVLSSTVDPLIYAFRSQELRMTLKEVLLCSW
Melanocortin receptor 4, sequence (P56450 whole entry): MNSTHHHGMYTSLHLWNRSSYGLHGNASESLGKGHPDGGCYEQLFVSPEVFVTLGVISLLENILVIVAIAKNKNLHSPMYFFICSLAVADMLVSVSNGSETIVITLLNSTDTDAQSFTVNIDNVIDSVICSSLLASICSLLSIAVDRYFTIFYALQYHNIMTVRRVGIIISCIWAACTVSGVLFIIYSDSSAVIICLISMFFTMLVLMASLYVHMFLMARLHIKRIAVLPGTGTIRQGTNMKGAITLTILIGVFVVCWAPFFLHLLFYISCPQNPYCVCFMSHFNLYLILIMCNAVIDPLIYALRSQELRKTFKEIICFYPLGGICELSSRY

For `CC(=O)N[C@H](Cc1ccccc1)C(=O)N[C@@H](CCCN=C(N)N)C(=O)N[C@@H](Cc1c[nH]c2ccccc12)C(N)=O` (Ac-[dF]-Arg-Trp-NH2), the half-maximal effective concentration (EC50) in experiment [1] is 4540 nM; at Melanocortin receptor 3 [2], “Partial agonist”; on Melanocortin receptor 4, 2320 nM; at Melanocortin receptor 5 [3], 1660 nM.

For the molecule `CC(=O)N[C@H](Cc1ccccc1)C(=O)N[C@@H](CCCN=C(N)N)C(=O)N[C@H](Cc1c[nH]c2ccccc12)C(N)=O`, the EC50 result in experiment [4] is “Partial agonist”; at Melanocortin receptor 3 [5], greater than 100000 nM; on Melanocortin receptor 4 it was 11200 nM; at Melanocortin receptor 5 [3] it was 6880 nM.

Regarding `CC(=O)N[C@@H](Cc1cnc[nH]1)C(=O)N[C@H](Cc1ccccc1)C(=O)N[C@@H](CCCN=C(N)N)C(=O)N[C@@H](Cc1c[nH]c2ccccc12)C(N)=O`, the EC50 on Melanocortin receptor 4 amounted to 10.2 nM; at Melanocortin receptor 5 [3], 3.46 nM.

As to `CCCC[C@H](NC(C)=O)C(=O)N[C@@H](CCC(=O)O)C(=O)N[C@@H](Cc1c[nH]cn1)C(=O)N[C@H](Cc1ccccc1)C(=O)N[C@@H](CCCN=C(N)N)C(=O)N[C@@H](Cc1c[nH]c2ccccc12)C(=O)NCC(N)=O`, the EC50 in experiment [1] was found to be 0.045 nM; at Melanocortin receptor 3 [5], 0.39 nM; at Melanocortin receptor 4, 0.94 nM; on Melanocortin receptor 5 [3] it was 0.59 nM.

`CC(=O)N[C@@H](Cc1cnc[nH]1)C(=O)N[C@H](Cc1ccccc1)C(=O)N[C@@H](CCCNC(=N)N)C(=O)N[C@H](Cc1c[nH]c2ccccc12)C(N)=O`: the 50% effective concentration (EC50) at Melanocortin receptor 4 was 154 nM; on Melanocortin receptor 5 [3] it was 61.3 nM.

On to `CCCC[C@H](NC(=O)[C@H](CO)NC(=O)[C@H](Cc1ccc(O)cc1)NC(=O)[C@H](CO)NC(C)=O)C(=O)N[C@@H](CCC(=O)O)C(=O)N[C@@H](Cc1c[nH]cn1)C(=O)N[C@H](Cc1ccccc1)C(=O)N[C@@H](CCCN=C(N)N)C(=O)N[C@@H](Cc1c[nH]c2ccccc12)C(=O)NCC(=O)N[C@@H](CCCCN)C(N)=O`, for which the EC50 in experiment [1] worked out at 0.018 nM; at Melanocortin receptor 3 [5], 0.16 nM; on Melanocortin receptor 4, 0.44 nM; at Melanocortin receptor 5 [3] it was 0.46 nM.

On to `CC(=O)N[C@@H](Cc1ccccc1)C(=O)N[C@@H](CCCN=C(N)N)C(=O)N[C@@H](Cc1c[nH]c2ccccc12)C(N)=O` (Ac-Phe-Arg-Trp-NH2), for which, at Melanocortin receptor 5 [6], the EC50 result is reported as “Partial agonist”.

`CC(=O)N[C@@H](Cc1ccccc1)C(=O)N[C@@H](CCCNC(=N)N)C(=O)N[C@@H](Cc1c[nH]c2ccccc12)C(N)=O` (Ac-Phe-Arg-Trp-NH2): the EC50 in experiment [1] is 5870 nM; at Melanocortin receptor 3 [5], greater than 100000 nM; on Melanocortin receptor 4, greater than 100000 nM.

On to `CC(=O)N[C@@H](Cc1c[nH]cn1)C(=O)N[C@@H](Cc1ccccc1)C(=O)N[C@@H](CCCN=C(N)N)C(=O)N[C@@H](Cc1c[nH]c2ccccc12)C(N)=O`, for which the EC50 is 2110 nM on Melanocortin receptor 4 and 103 nM on Melanocortin receptor 5 [3].

In the case of `CCCC[C@H](NC(=O)[C@H](CO)NC(=O)[C@H](Cc1ccc(O)cc1)NC(=O)[C@H](CO)NC(C)=O)C(=O)N[C@@H](CCC(=O)O)C(=O)N[C@@H](Cc1cnc[nH]1)C(=O)N[C@H](Cc1ccccc1)C(=O)N[C@@H](CCCNC(=N)N)C(=O)N[C@@H](Cc1c[nH]c2ccccc12)C(N)=O`, the concentration giving a half-maximal response (EC50) was 0.036 nM in experiment [1], 0.29 nM on Melanocortin receptor 3 [5], 0.78 nM at Melanocortin receptor 4 and 0.53 nM on Melanocortin receptor 5 [3].

For the molecule `CC(=O)N[C@@H](CCC(=O)O)C(=O)N[C@@H](Cc1c[nH]cn1)C(=O)N[C@H](Cc1ccccc1)C(=O)N[C@@H](CCCN=C(N)N)C(=O)N[C@@H](Cc1c[nH]c2ccccc12)C(N)=O`, the EC50 turned out to be 8.94 nM in experiment [1], 15.2 nM at Melanocortin receptor 3 [5], 4.31 nM at Melanocortin receptor 4 and 0.42 nM at Melanocortin receptor 5 [3].

Regarding `CC(=O)N[C@@H](Cc1c[nH]cn1)C(=O)N[C@H](Cc1ccccc1)C(=O)N[C@@H](CCCN=C(N)N)C(=O)N[C@@H](Cc1c[nH]c2ccccc12)C(=O)NCC(=O)N[C@@H](CCCCN)C(=O)N1CCC[C@H]1C(=O)N[C@H](C(N)=O)C(C)C`, the concentration giving a half-maximal response (EC50) in experiment [1] worked out at 0.49 nM; at Melanocortin receptor 3 [5], 6.82 nM; on Melanocortin receptor 4, 0.45 nM; at Melanocortin receptor 5 [3] it was 0.17 nM.

As for `CC(=O)N[C@@H](Cc1c[nH]cn1)C(=O)N[C@@H](Cc1ccccc1)C(=O)N[C@@H](CCCN=C(N)N)C(=O)N[C@H](Cc1c[nH]c2ccccc12)C(N)=O`, the EC50 at Melanocortin receptor 4 turned out to be 6620 nM; at Melanocortin receptor 5 [3] it was 317 nM.

Turning to `CCCC[C@H](NC(C)=O)C(=O)N[C@@H](CCC(=O)O)C(=O)N[C@@H](Cc1cnc[nH]1)C(=O)N[C@H](Cc1ccccc1)C(=O)N[C@@H](CCCNC(=N)N)C(=O)N[C@@H](Cc1c[nH]c2ccccc12)C(=O)NCC(=O)N[C@@H](CCCCN)C(=O)N1CCC[C@H]1C(=O)N[C@H](C(N)=O)C(C)C`, the EC50 in experiment [1] is 0.021 nM; at Melanocortin receptor 3 [5], 0.11 nM; at Melanocortin receptor 4, 0.32 nM; on Melanocortin receptor 5 [3], 0.46 nM.

Turning to `CCCC[C@H](NC(C)=O)C(=O)N[C@@H](CCC(=O)O)C(=O)N[C@@H](Cc1c[nH]cn1)C(=O)N[C@H](Cc1ccccc1)C(=O)N[C@@H](CCCN=C(N)N)C(=O)N[C@@H](Cc1c[nH]c2ccccc12)C(N)=O`, the EC50 in experiment [1] worked out at 0.034 nM; at Melanocortin receptor 3 [5], 0.26 nM; at Melanocortin receptor 4, 0.45 nM; at Melanocortin receptor 5 [3], 0.39 nM.

Usually EC50 stands for the concentration that produces a half-maximal response.
